Reference: PMC6146057 (ACS chemical neuroscience, 2018)
Where a chain is given by its changes, count along the chain named. Like-named read-outs stand apart in the source and are kept apart here.

How the values were obtained:
[1] = test system: layer V medial prefrontal cortex fEPSPs; test: Extracellular field electrophysiology in layer V prelimbic mPFC slices; design: species or system mouse
Outline: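 Coronal prelimbic slices (400 μm) recovered in NMDG-HEPES solution (pH 7.3) for 8–10 min at 32 °C, then were perfused with ACSF at 2 mL/min and 30–32 °C. Layer V fEPSPs were evoked from layers II–III (200 μs, 0.05 Hz) or optically in ChR2-injected mice. Compound alone was bath-applied for 20 min. Alternatively, 10 μM compound was applied for 10 min, then with 3 μM OxoM for 10 min. Slope was measured 46–50 min after washout.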

M1 [2] = target: T1, M1 (Homo sapiens, UniProt P11229); settings: cited from earlier work
T1 sequence (P11229 1-460): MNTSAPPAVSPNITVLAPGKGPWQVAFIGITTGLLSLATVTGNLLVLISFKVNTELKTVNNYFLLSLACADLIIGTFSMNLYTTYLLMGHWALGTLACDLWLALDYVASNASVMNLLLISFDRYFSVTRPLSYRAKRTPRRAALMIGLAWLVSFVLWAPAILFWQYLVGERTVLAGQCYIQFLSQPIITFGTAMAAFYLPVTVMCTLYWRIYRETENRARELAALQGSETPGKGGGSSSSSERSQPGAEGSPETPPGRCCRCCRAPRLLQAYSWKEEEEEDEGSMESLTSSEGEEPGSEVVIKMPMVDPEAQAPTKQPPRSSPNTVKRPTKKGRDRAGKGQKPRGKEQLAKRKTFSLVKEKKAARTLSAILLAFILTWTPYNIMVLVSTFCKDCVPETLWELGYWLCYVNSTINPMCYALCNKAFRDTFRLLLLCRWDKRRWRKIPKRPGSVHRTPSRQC

rat M1 = target: T2, rat M1 (Rattus norvegicus, UniProt P08482); settings: reported M1 PAMs with adverse effect liability; cited from earlier work
T2 sequence (P08482 1-460): T1 sequence (P11229 1-460) with A5V, T254S, P309S, R320K, A337G, I413V

[3] = test system: layer V medial prefrontal cortex fEPSPs; settings: cited from earlier work
mice = settings: cited from earlier work
M1 [4] = target: T1, M1; test: M1 PAM potency at increasing ACh concentration; assay type: cell-based; settings: read-out: M1 PAM potency
rats [5] = test: Contextual fear conditioning, risperidone-induced deficit; assay type: in vivo, rat; settings: 3 mg/kg i.p. alone
rats [6] = settings: cited from earlier work

With C[N+](C)(C)CC#CCN1CCCC1=O [oxotremorine-M, reference compound] the “LTD of layer V fEPSPs, agonist alone” value ([1]; 3 μM, optical stimulation of ventral hippocampal afferents) was “does not induce a significant LTD”.

In the case of Cn1cc(-c2ccc(CN3Cc4ncccc4C3=O)c(F)c2)cn1 [VU0453595], the “potency at M1” value (M1 [2]) is given as “low micromolar range”.

For C[N+](C)(C)CCOC(N)=O [carbachol, reference compound], the “LTD of layer V fEPSPs, agonist alone” value ([1]; 10 μM, electrically evoked) was “does not induce a significant long-term depression”.

For Cc1cc2c(cc1Cc1ccc(-c3cocn3)cc1)C(=O)N([C@H]1CCOC[C@@H]1O)C2 [PF-06827443], the “Displacement of [3H]-NMS” value (rat M1) is listed as “weak to significant displacement”, the “Agonist activity in the mouse PFC” value [3] is listed as “have agonist activity” and the Seizures in mice (mice; mice) is listed as “induced seizures in mice”. For the same compound, the EC50 (M1 [4]; ACh concentration increased to EC70) was 0.007 ± 0.001 µM and the EC50 (M1 [4]; very low level of ACh (~EC9)) was 0.04 ± 0.006 µM.

For COc1ccc(Cn2cc(C(=O)O)c(=O)c3ccccc32)cc1 [compound 1], the “Displacement of [3H]-NMS” value (rat M1) is listed as “weak to significant displacement”.

For Cc1nc2n(c(=O)c1CCN1CCC(c3noc4cc(F)ccc34)CC1)CCCC2 [risperidone, reference compound], the “Effect on acquisition of contextual fear conditioning” value (rats [5]) was “deficits in acquisition of contextual fear conditioning”.

For Cn1cc(-c2ccc(Cn3cc(C(=O)N[C@H]4CCCC[C@@H]4O)c4c(F)cc(F)cc43)cn2)cn1 [VU6004256], the “Behavioral convulsions and cholinergic AEs” value (mice; rodents) is listed as “devoid of behavioral convulsions and cholinergic AEs”.

For Cc1ccc(Cc2cc3c(=O)n([C@H]4CCCC[C@@H]4O)cnc3c3ccccc23)cn1 [compound 2], the “Efficacy in rat novel object recognition (NOR) model” value (rats [6]) is listed as “failed to show efficacy”, the “Displacement of [3H]-NMS” value (rat M1) is listed as “weak to significant displacement” and the “Agonist activity in the mouse PFC” value [3] is listed as “have agonist activity”. The “Behavioral convulsions, Racine scale” value (mice; mice, develop rapidly and lasted 3 h) was 4/5.
